Measured values taken from ChEMBL document CHEMBL1136772, “Thyroid receptor ligands. 1. Agonist ligands selective for the thyroid receptor beta1” (J Med Chem, 2003).

Experiments:
Format in all cases: functional
Rattus norvegicus [1] = experiment: Effect upon subcutaneous administration on TSH suppression in rat was determined
Summary of the method: (§1)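 Male Sprague-Dawley rats on chow with 1.5% cholesterol and 0.5% cholic acid for 2 weeks, then s.c. once daily for 7 days (vehicle 10% m-pyrol, 5% ethanol, 5% cremaphor, 80% water; n = 6/dose), doses 1.54–9240 nmol/kg/day. Plasma TSH measured by rat RIA and cholesterol by clinical analyzer in aortic blood after pentobarbital. ED50 = dose giving 50% suppression from vehicle, in nmol/kg/day.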

Rattus norvegicus [2] = species on record: Rattus norvegicus; experiment: Ratio of ED50TSH to that of ED50chol was determined; summary of the method: as §1
Rattus norvegicus [3] = experiment: Effect upon subcutaneous administration on the heart rate in rat was determined
Summary of the method: (§2)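 Cholesterol-fed male Sprague-Dawley rats (1.5% cholesterol, 0.5% cholic acid, 2 weeks) dosed s.c. once daily for 7 days, vehicle 10% m-pyrol/5% ethanol/5% cremaphor/80% water, n = 6/dose, 1.54–9240 nmol/kg/day. Heart rate recorded by lead II ECG under 30 mg/kg pentobarbital. ED15 = dose raising heart rate 15% over vehicle; ratio taken against cholesterol ED50 (50% suppression from vehicle).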

Rattus norvegicus [4] = species on record: Rattus norvegicus; experiment: Ratio of ED15HR to that of ED50chol was determined; summary of the method: as §2
Rattus norvegicus [5] = experiment: Effect upon subcutaneous administration on cholesterol in rat was determined; summary of the method: as §1

CC(C)c1cc(Oc2c(Br)cc(CC(=O)O)cc2Br)ccc1O
ED50 (Rattus norvegicus [1]): <46.2 nM/day/kg | TSH/chol (Rattus norvegicus [2]): <0.5 | ED15 (Rattus norvegicus [3]): 926 nM/day/kg | HR/chol (Rattus norvegicus [4]): 9.7 | ED50 (Rattus norvegicus [5]): 95.4 nM/day/kg

CC(C)c1cc(Oc2c(Cl)cc(CC(=O)O)cc2Cl)ccc1O
ED50 (Rattus norvegicus [1]): 38 nM/day/kg | TSH/chol (Rattus norvegicus [2]): 0.4 | ED15 (Rattus norvegicus [3]): 1077 nM/day/kg | HR/chol (Rattus norvegicus [4]): 13.1 | ED50 (Rattus norvegicus [5]): 82 nM/day/kg

N[C@H](Cc1cc(I)c(Oc2ccc(O)c(I)c2)c(I)c1)C(=O)O [DETROTHYRONINE]
ED50 (Rattus norvegicus [1]): 7 nM/day/kg | TSH/chol (Rattus norvegicus [2]): 0.3 | ED15 (Rattus norvegicus [3]): 14 nM/day/kg | HR/chol (Rattus norvegicus [4]): 0.7 | ED50 (Rattus norvegicus [5]): 20 nM/day/kg
